Assay outcomes (PubChem BioAssay)
Diaph act CS: counter-screen for diaphorase-based assays: diaphorase activators and chemical reducers; activation factor at 20 µM; Diaphorase/resazurin coupled assay, resorufin fluorescence, 16 min; hits give high values; 1 = vehicle wells, 0 = NADH-free wells; AID 1229; 190,000 tested, 0.005% active;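 active = diaphorase activity raised at least twofold by the compound at 20 µM; inactive = activation factor below 2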
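Material: purified diaphorase enzyme from Clostridium kluyveri; Also added: 0.114 mM NADH and 0.1 mM resazurin, final amounts; Doses: single compound dose of 20 µM, 1% DMSO final; Times: 16 min enzyme reaction, ambient temperature; Detection: resorufin fluorescence, excitation 544 nm, emission 590 nm; Measure: increased resorufin signal from activators or reducing compounds.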
Diaphorase inh: counter-screen for diaphorase-based assays: diaphorase inhibitors and chemical oxidizers. AID 1217. 190,000 tested, 0.69% active. diaphorase resazurin-to-resorufin fluorescence, NADH, 16 min; bacterial (C. kluyveri) enzyme, not human. inhibition, % at 20 µM;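 active = primary screen inhibition at 20 µM above a set limit, cut at about 50% in these data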
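System: Bacterial diaphorase enzyme (C. kluyveri) | Incubation: 16-min room-temperature incubation before reading | Benchmarks: No-NADH positive control and DMSO neutral control | Measured by: Resorufin fluorescence 544/590 nm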
G6PDH counter: counter-screen for G6PDH assay hits: L. mesenteroides G6PDH inhibition; Purified L. mesenteroides G6PDH, diaphorase/resazurin coupled fluorescence, 45 min; 200,000 tested, 0.12% active; inhibition, % at 5 µM; in the data active = inhibition above about 50%
HKDC1 inhibitor: blocks human hexokinase HKDC1 activity; Q2TB90; recombinant HKDC1, G6PDH/diaphorase resazurin coupled fluorescence; inhibition, % at 20 µM; 340,000 tested, 0.16% active; AID 493160;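 active = inhibition above about 35% when tested at 20 µM, limit read from the data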
Target sequence (Q2TB90 whole entry, looked up): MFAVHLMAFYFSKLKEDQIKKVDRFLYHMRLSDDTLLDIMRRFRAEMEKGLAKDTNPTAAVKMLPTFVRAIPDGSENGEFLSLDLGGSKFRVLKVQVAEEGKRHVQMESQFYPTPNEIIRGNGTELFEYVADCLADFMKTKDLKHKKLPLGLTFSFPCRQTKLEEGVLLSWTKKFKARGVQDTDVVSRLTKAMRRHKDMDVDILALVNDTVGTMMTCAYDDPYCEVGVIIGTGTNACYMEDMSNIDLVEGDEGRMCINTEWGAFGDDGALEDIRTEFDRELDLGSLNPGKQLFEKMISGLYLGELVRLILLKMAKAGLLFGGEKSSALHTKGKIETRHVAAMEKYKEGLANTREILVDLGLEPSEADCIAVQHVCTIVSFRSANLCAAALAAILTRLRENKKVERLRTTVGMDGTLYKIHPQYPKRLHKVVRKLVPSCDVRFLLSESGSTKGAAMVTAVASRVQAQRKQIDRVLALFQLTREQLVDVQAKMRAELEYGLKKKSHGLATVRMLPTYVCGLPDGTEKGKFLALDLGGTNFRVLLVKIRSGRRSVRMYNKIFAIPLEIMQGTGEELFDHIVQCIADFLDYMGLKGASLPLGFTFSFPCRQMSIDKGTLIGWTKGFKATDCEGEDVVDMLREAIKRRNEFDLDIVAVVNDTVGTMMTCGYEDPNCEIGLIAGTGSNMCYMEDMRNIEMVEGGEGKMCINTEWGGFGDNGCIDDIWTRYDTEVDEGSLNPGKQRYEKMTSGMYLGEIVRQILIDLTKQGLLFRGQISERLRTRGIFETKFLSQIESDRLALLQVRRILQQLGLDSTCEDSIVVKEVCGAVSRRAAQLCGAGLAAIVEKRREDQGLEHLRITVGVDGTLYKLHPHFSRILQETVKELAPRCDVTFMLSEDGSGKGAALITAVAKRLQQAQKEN
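Assay system: in-house recombinant HK5 (HKDC1) enzyme. Input: HKDC1 at 5 µg/mL. Medium: Tris pH 8.0 buffer with MgCl2, Tween-20, BSA, BME. Dosing: single 20 µM dose. Schedule: 90 min reaction incubation at room temperature, dark. Signal: resazurin-to-resorufin fluorescence via G6PDH and diaphorase coupling, 525/613 nm. Controls: DMSO-enzyme wells negative, buffer-substituted wells positive.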
PfGluPho inh: PfG6PD (Plasmodium falciparum) enzyme inhibition; inhibition, % at 20 µM; PfGluPho enzyme, NADPH resazurin-diaphorase fluorescence; 350,000 tested, 0.78% active;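 active = inhibition reaching at least a set limit at 20 µM in the primary screen, cut at about 59% in these data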
PfG6PD confirm: PfG6PD inhibition, single-dose confirmed | 2,400 tested, 34% active | shares compounds with PfGluPho inh | recombinant PfGluPho, NADPH-diaphorase-resazurin fluorescence | AID 504753 | inhibition, % at 20 µM;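 active = inhibition of at least 50% at 20 µM in any single replicate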
Diaph ctr 10uM: counter-screen for P. falciparum G6PD inhibitors: diaphorase inhibitors, oxidizers | shares compounds with PfGluPho inh | diaphorase-coupled resazurin reduction, fluorescence, NADPH 10 uM | inhibition, % at 20 µM | 820 tested, 39% active | AID 504862;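 active = average inhibition reaching 50% or more with the compound at 20 µM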;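 note: resorufin red fluorescence formed as diaphorase reduces resazurin using NADPH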
Diaph ctr 30uM: diaphorase inhibition or oxidation at 30 uM NADPH; shares compounds with PfGluPho inh; Diaphorase/resazurin coupled assay, resorufin fluorescence; inhibition, % at 20 µM; 820 tested, 29% active; AID 504863;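 active = inhibition averaging 50% or more, tested at 20 µM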
Numbers stand for hits; - = inactive; . = not tested or not shown. Rows were chosen to be rich in hits. Some 1.2% of all compounds tested hit in one or more screens of this group.

SMILES	Diaph act CS	Diaphorase inh	G6PDH counter	HKDC1 inhibitor	PfGluPho inh	PfG6PD confirm	others
COc1ccc(-c2nc(-c3ccccn3)ncc2S(C)(=O)=O)cc1	-	-	-	-	-	.
COc1ccc(OC)c(C2=Nn3c(nnc3-c3cc(OC)c(OC)c(OC)c3)SC2)c1	-	-	-	-	98	89	Diaph ctr 10uM=81;Diaph ctr 30uM=70
Cc1ccc(COc2ccccc2C(=S)N2CCCC2)cc1	-	-	-	-	-	.
Cc1nn(-c2cc(N3CCCCC3)ccc2N)c(=O)c2ccccc12	-	-	-	-	-	.
CC(=O)OCC1(C)CN(c2ccccc2)N(C(C)=O)C1=O (configuration not stated)	-	-	-	-	-	.
COc1ccc(N2CSC3=C(C#N)C(c4ccc(OC)c(OC)c4)CC(=O)N3C2)c(OC)c1 (configuration not stated)	-	58	-	-	80	65	Diaph ctr 10uM=-;Diaph ctr 30uM=-
COc1ccc(N=Cc2sc(O)c3ccccc23)cc1	-	-	-	-	69.0	-
CC(C)CCOc1ccc(C(=O)NNC(=O)CNC(=O)c2ccccc2F)cc1	.	.	.	-	-	.
N#Cc1ccc(NC(=S)NC(=O)C2CC2)cc1	.	.	.	.	-	.
Cc1ccc(Nc2nnc(SCC(=O)c3ccc(O)cc3O)s2)cc1	.	.	.	-	68.2	-
CCOC(=O)c1c(-c2ccc(C)o2)csc1NC(=O)COC(=O)c1cccs1	-	-	-	-	59.0	-
COC(=O)CCC(=O)OC1(C)C(=O)C=C2C=C(C3CC3)N(Cc3ccc(OC)cc3)C=C2C1=O (configuration not stated)	.	.	.	-	-	.
COc1ccc([C@H]2CC(=O)C=C(c3ccc(Oc4ccccc4)cc3)C2)cc1OC	.	.	.	-	-	.
CSc1ccccc1NC(=O)CN(C)CC(=O)c1c(C)[nH]c2ccccc12	.	.	.	-	-	.
Cc1nnc(N/N=C\c2ccc(-c3ccccc3[N+](=O)[O-])o2)n1N	-	-	-	-	82.3	-
CC(C)CN(Cc1c(O)ccc2ccccc12)CC(C)C	-	-	-	-	-	.
Cc1ccc(S(=O)(=O)N(C)C[C@H]2Oc3cc(C#Cc4ccccc4)ccc3S(=O)(=O)N([C@H](C)CO)C[C@@H]2C)cc1	.	.	.	.	-	.
Cc1ccc(Nc2cc(C)nc(-c3ccccc3)n2)cc1	.	.	.	-	65.4	-
O=C(CSCc1ccccc1)N/N=C/c1ccccc1OCc1ccccc1	-	-	-	-	62.8	-
COc1cc(/C=C2\SC(=S)N(Nc3ccccc3)C2=O)ccc1O	-	-	-	-	-	.
CCC1=C(NCc2ccccc2)COC1=O	.	.	.	.	-	.
Cn1c(SCC(=O)Nc2ccccc2)nc2ccccc2c1=O	.	.	.	-	-	.
CCOc1cc(/C=N/Nc2nnc(C)n2N)ccc1O	.	.	.	-	59	-
COc1cc(N2C(=O)C=CC2=O)ccc1N1C(=O)C=CC1=O	.	.	.	-	120.9	105.3	Diaph ctr 10uM=-;Diaph ctr 30uM=-
CC(=O)c1ccc(S(=O)(=O)N2CCN(C(=O)c3ccc(-n4nc(C)c(Cl)c4C)cc3)CC2)cc1	.	.	.	-	-	.
SMILES	Diaph act CS	Diaphorase inh	G6PDH counter	HKDC1 inhibitor	PfGluPho inh	PfG6PD confirm	others
Nc1ccc(N(CCO)CCO)cc1	-	53	-	-	63	55	Diaph ctr 10uM=-;Diaph ctr 30uM=-
O=C(Nc1ccccc1C(=O)O)c1ccc2ccccc2n1	-	-	-	-	74	70	Diaph ctr 10uM=59;Diaph ctr 30uM=68
Nc1nonc1-n1nnc(C(=O)N/N=C/c2ccc(Br)cc2)c1-c1ccc2c(c1)OCO2	.	.	.	-	-	.
COc1ccc(NC(=S)NC(NC(=O)CCl)C(Cl)(Cl)Cl)c([N+](=O)[O-])c1 (configuration not stated)	-	-	-	-	65	-
COc1ccccc1/C=N/NC(=O)c1nnn(-c2nonc2N)c1-c1cccs1	.	.	.	-	93	55	Diaph ctr 10uM=85;Diaph ctr 30uM=67
COC1(OC)C=CC(=O)C=C1NC(=O)c1ccccc1OC(C)=O	.	.	.	-	63	64	Diaph ctr 10uM=-;Diaph ctr 30uM=-
CCOC(=O)c1c(NC(=O)C(Sc2ccccc2)c2ccccc2)sc(C(N)=O)c1C (configuration not stated)	-	-	-	-	61.1	-
CC1=CC(=O)C=C(C)C1=NOc1ccccc1[N+](=O)[O-]	-	-	-	-	69	-
COc1ccc(NS(=O)(=O)c2ccc(C)c(C(=O)NCc3ccccc3CN3CCCC3)c2)cc1	.	.	.	.	-	.
COc1cc(/C=C/C(=O)O)cc(S(=O)(=O)NCCCC(=O)O)c1OC	-	-	-	-	-	.
Cn1c(C(=O)Nc2ccc3c(c2)OCCO3)cc2sccc21	-	-	-	-	65.8	-
COc1cc(C(=S)N2CCCC2)cc(Cl)c1OCC(=O)Nc1ccc(C)cc1C	-	-	-	-	63.5	-
O=C(O)c1cnc2ccc(Cl)cc2n1	.	.	.	.	-	.
Cc1sc(NC(=O)C2CC(=O)N(Cc3ccco3)C2)nc1-c1ccccc1 (configuration not stated)	.	.	.	.	-	.
CCN(CC)c1ccc(N=C2C=CC(=O)C=C2NC(C)=O)cc1	.	.	.	-	120.6	99.4	Diaph ctr 10uM=95.4;Diaph ctr 30uM=98.2
Cc1ccc(N(C(=O)c2csnn2)C(C(=O)NC2CCCC2)c2ccccn2)c(C)c1 (configuration not stated)	.	.	.	-	-	.
Cc1cccc(C2(c3cccc(C)c3)CC2C(=O)Nc2ccc([N+](=O)[O-])cc2O)c1 (configuration not stated)	-	-	-	-	113.4	60.3	Diaph ctr 10uM=55.2;Diaph ctr 30uM=-
O=C(NCCN1CCN(Cc2ccccc2)CC1)c1ccc(CS(=O)(=O)c2c(Cl)cccc2Cl)o1	.	.	.	.	-	.
CCCCCn1c(-c2ccco2)nc2nc3ccccc3nc21	-	-	-	-	63.6	-
CC1(C)CC(=O)C=C(c2n[nH]nc2C2=CCCCC2)C1	.	.	.	.	-	.
O=C(Nc1ccc2c(c1)OCCO2)c1cc2sccc2n1Cc1ccccc1	-	-	-	-	-	.
C[C@H](O)CNC(=O)c1[nH]cnc1C(=O)N[C@@H](C)c1ccccc1	.	.	.	.	-	.
CCn1c(SCc2nc3ccccc3[nH]2)nnc1-c1cnccn1	-	-	-	-	67	-
Cc1ccc(O)c(N=Cc2cccs2)c1	-	-	-	-	70.9	-
O=C1C=CC(n2cc(F)c(=O)[nH]c2=O)O1 (configuration not stated)	.	.	.	.	-	.
SMILES	Diaph act CS	Diaphorase inh	G6PDH counter	HKDC1 inhibitor	PfGluPho inh	PfG6PD confirm	others
C[C@H]1CN([C@@H](C)CO)C(=O)CCCn2nncc2CO[C@@H]1CN(C)S(=O)(=O)c1cccc(F)c1	.	.	.	.	-	.
COc1ccc([N+](=O)[O-])c(OC)c1C(=O)NC(=O)Nc1nc(C)cc(C)n1	.	.	.	-	-	.
COc1cccc(C2(c3cccc(OC)c3)CC2C(=O)Nc2ccc(F)cc2)c1 (configuration not stated)	-	-	-	-	115.4	56.8	Diaph ctr 10uM=56.2;Diaph ctr 30uM=-
Cc1ccc(-c2cc(-c3ccc(Cl)cc3)c(C#N)c(N)n2)o1	-	-	-	-	96.1	-
Cc1cc(Nc2ccccc2)nc(NCc2ccccc2)n1	-	-	-	-	-	.
O=C(CCCC(=O)Nc1ccc(Br)cc1)N/N=C/c1ccccc1	.	.	.	-	60.5	-
Cc1ccsc1/C=N/NC(=O)c1nnn(-c2nonc2N)c1C	.	.	.	-	-	.
O=C(Nc1sc2c(c1C(=O)O)CCCC2)c1ccc(Cl)cc1	.	.	.	-	123.8	76.6	Diaph ctr 10uM=73.1;Diaph ctr 30uM=72.1
